Assay results from ChEMBL document CHEMBL1136288, “A catch-and-release strategy for the combinatorial synthesis of 4-acylamino-1,3-thiazoles as potential CDK5 inhibitors” (Bioorg Med Chem Lett, 2003).

Tests used:
[1] = molecular target: Cyclin-dependent kinase 2/cyclin A (Homo sapiens, UniProt P24941); test: Ability to inhibit cyclin-dependent kinase 2-cyclin A.; assay type: protein-complex assay
Outline: (§1)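 CDK5/GST-p25 was at 0.5 nM and CDK2/GST-cyclin A at 4 nM. Incubated 30 min at 37 °C, stopped with streptavidin SPA beads/EDTA, and counted. IC50 came from a sigmoidal dose-response fit, averaged when repeated.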

[2] = molecular target: T1, Cyclin-dependent kinase 5/CDK5 activator 1 (Homo sapiens, UniProt Q00535); test: Ability to inhibit Cyclin-dependent kinase 5-p35.; assay type: protein-complex assay; outline: as §1
T1 sequence (Q00535 whole entry): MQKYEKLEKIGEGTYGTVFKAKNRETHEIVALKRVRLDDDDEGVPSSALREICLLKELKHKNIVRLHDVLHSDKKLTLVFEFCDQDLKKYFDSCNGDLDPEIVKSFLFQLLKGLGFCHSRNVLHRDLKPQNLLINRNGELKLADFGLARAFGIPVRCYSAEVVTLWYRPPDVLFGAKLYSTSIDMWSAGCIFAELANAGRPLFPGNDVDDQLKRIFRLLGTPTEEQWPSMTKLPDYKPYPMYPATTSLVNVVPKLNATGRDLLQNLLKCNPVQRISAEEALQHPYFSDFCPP
T1 sequence (Q15078 whole entry, further chain): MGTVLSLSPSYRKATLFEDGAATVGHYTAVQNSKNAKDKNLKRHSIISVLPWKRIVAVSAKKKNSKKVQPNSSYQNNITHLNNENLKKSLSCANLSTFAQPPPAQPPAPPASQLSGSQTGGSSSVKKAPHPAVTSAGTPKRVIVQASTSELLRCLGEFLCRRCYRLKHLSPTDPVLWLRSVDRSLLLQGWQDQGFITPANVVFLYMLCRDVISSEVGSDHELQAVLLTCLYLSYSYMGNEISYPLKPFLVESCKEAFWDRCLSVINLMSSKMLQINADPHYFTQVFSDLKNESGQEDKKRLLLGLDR

[3] = molecular target: T2, Cyclin-dependent kinase 5/CDK5 activator 1 (Homo sapiens) (UniProt Q00535+Q15078); test: Inhibition of Cyclin-dependent kinase 5-p35nck5a at 20 uM; assay type: protein-complex assay
T2 sequence (Q00535 whole entry): as the sequence (Q00535 whole entry) above
T2 sequence (Q15078 99-307 partner limits assumed): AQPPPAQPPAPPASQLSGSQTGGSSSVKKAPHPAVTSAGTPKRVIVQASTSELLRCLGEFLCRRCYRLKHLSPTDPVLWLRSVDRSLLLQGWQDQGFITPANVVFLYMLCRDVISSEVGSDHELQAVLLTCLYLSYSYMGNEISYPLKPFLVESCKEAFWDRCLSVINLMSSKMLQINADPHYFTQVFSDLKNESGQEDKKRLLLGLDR

[4] = molecular target: T2, Cyclin-dependent kinase 5/CDK5 activator 1 (Homo sapiens); test: Inhibition of Cyclin-dependent kinase 5-p35nck5a; assay type: protein-complex assay; details: concentration not given here; outline: as §1
[5] = Specificity for CDK5 over Cyclin-dependent kinase 2-cyclin A
[6] = molecular target: T1, Cyclin-dependent kinase 5/CDK5 activator 1; test: Inhibition of Tau Protein Kinase II (TPK II); assay type: protein-complex assay; outline: as §1

SMILES | IC50 [1] [µM] | IC50 [2] [µM] | further results
O=C(Nc1csc(Cc2ccccc2)n1)NN1CCOCC1 | > 100 | 55 | 
COc1ccc(OCc2nc(NC(=O)NN3CCOCC3)cs2)cc1 | 20 | 30 | 
O=C(NOc1ccccc1)Nc1csc(Cc2ccccc2)n1 | > 100 | 20 | 
O=C(Nc1csc(Cc2c(Cl)cccc2Cl)n1)NN(Cc1ccccc1)Cc1ccccc1 |  | > 100 | 
O=C(Nc1csc(COc2ccccc2)n1)NN1CCOCC1 | > 100 | 80 | 
CN(NC(=O)Nc1csc(Cc2c(Cl)cccc2Cl)n1)c1ccccc1 | 60 | 10 | 
O=C(NOCc1ccccc1)Nc1csc(Cc2c(Cl)cccc2Cl)n1 |  |  | inhibition [3]: 40%
O=C(Nc1csc(Cc2ccccc2Cl)n1)NN1CCOCC1 |  |  | inhibition [4]: 30%
O=C(Nc1csc(Cc2c(Cl)cccc2Cl)n1)NN1CCOCC1 | 10 | 1 | IC50 [5]: 10 µM; Ki [6]: 0.5 µM
Cc1ccc(-c2nc(NC(=O)NN3CCOCC3)cs2)cc1 |  | > 100 | 
O=C(Nc1csc(-c2cccs2)n1)NN1CCOCC1 | 10 | 30 | 
O=C(Nc1csc(CSc2ccccc2)n1)NN1CCOCC1 | 30 | 30 | 
O=C(Nc1csc(CS(=O)(=O)c2ccccn2)n1)NN1CCOCC1 | 5 | 10 | 
Cc1cccc(-c2nc(NC(=O)NOc3ccccc3)cs2)c1 | > 100 | 16 | 
CS(=O)(=O)Cc1nc(NC(=O)NOc2ccccc2)cs1 | 90 | 6 | 
CCc1nc(NC(=O)NN2CCOCC2)cs1 |  | > 100 | 
CS(=O)(=O)Cc1nc(NC(=O)NN2CCOCC2)cs1 |  |  | inhibition [4]: 35%
O=C(Nc1csc(-c2ccccc2Cl)n1)NN1CCOCC1 | 10 | 30 | 
O=C(Nc1csc(Cc2c(Cl)cccc2Cl)n1)NN1CCCCCC1 | 70 | 10 | 
O=C(NOc1ccccc1)Nc1csc(-c2ccccc2)n1 | 35 | 8 | 
O=C(Nc1csc(Cc2c(Cl)cccc2Cl)n1)NN1CCCCC1 | 30 | 6 | 
Cc1cccc(-c2nc(NC(=O)NN3CCOCC3)cs2)c1 | 20 | 30 | 
O=C(Nc1csc(-c2ccccc2)n1)NN1CCOCC1 | 6 | 9 | 
O=C(Nc1csc(-c2ccc(Cl)cc2)n1)NN1CCOCC1 |  | > 100 | 
O=C(Nc1csc(Cc2ccc(Br)cc2)n1)NN1CCOCC1 |  |  | inhibition [4]: 26%

Further lines, with some results ahead:

IC50 [1] [µM] | IC50 [2] [µM] | SMILES | further results
> 100 | 9 | CONC(=O)Nc1csc(Cc2c(Cl)cccc2Cl)n1 | 
> 100 | 0.9 | O=C(NOc1ccccc1)Nc1csc(Cc2c(Cl)cccc2Cl)n1 | 
 | > 100 | O=C(NOCc1c(F)c(F)c(F)c(F)c1F)Nc1csc(Cc2c(Cl)cccc2Cl)n1 | 
40 | 6 | C=CCONC(=O)Nc1csc(Cc2c(Cl)cccc2Cl)n1 | 
20 | 5 | CCONC(=O)Nc1csc(Cc2c(Cl)cccc2Cl)n1 | 
10 | 4 | CN(C)NC(=O)Nc1csc(Cc2c(Cl)cccc2Cl)n1 | 
 | > 100 | COC[C@H]1CCCN1NC(=O)Nc1csc(Cc2c(Cl)cccc2Cl)n1 | 
 | > 100 | CNNC(=O)Nc1csc(Cc2c(Cl)cccc2Cl)n1 | 
 | > 100 | CNN(C)C(=O)Nc1csc(Cc2c(Cl)cccc2Cl)n1 | 
90 | 3 | O=C(NOC1CCCCO1)Nc1csc(Cc2c(Cl)cccc2Cl)n1 (stereo unspecified) | 
20 | 3 | O=C(Nc1csc(Cc2c(Cl)cccc2Cl)n1)NN1CCCC1 | 
15 | 1 | CC(C)(C)ONC(=O)Nc1csc(Cc2c(Cl)cccc2Cl)n1 | 
 | > 100 | O=C(NNc1ccccc1)Nc1csc(Cc2c(Cl)cccc2Cl)n1 | 
 | > 100 | NNC(=O)Nc1csc(Cc2c(Cl)cccc2Cl)n1 | 
